Source: ChEMBL document CHEMBL1145926, “Polyamine-iron chelator conjugate” (J Med Chem, 2003)

How the values were obtained:
[1] = Compound was tested for the inhibition of spermidine transporter by using [3H]SPD transport in L1210 cell; assay type: functional, cell-based, Mus musculus
Procedure, shortened: (§1)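 L1210 cell suspensions were incubated in culture medium with [3H]spermidine, either alone or with graduated concentrations of competitor. Cells were pelleted, washed, digested, neutralized and scintillation-counted. Ki was derived from Lineweaver–Burk plots assuming competitive inhibition against spermidine, as the mean of two to three experiments.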

L1210 [2] = test: Compound was determined for putrescine (PUT) level in L1210 cells after treatment at a concentration of 100 uM and expressed as percent compound found in untreated controls.; assay type: functional, Mus musculus
L1210 [3] = test: Compound was tested for the growth inhibition of L1210 cell at a duration of 48 h; assay type: functional, cell-based; conditions: Mus musculus, L1210, 48 h
L1210 [4] = test: Compound was determined for spermidine (SPD) level in L1210 cells after treatment at a concentration of 100 uM and expressed as percent compound found in untreated controls.; assay type: functional, Mus musculus
L1210 [5] = test: Compound was determined for spermine (SPM) level in L1210 cells after treatment at a concentration of 100 uM and expressed as percent compound found in untreated controls.; assay type: functional, Mus musculus
[6] = biological target: Diamine acetyltransferase 1 (Mus musculus) (UniProt P48026); test: Compound was tested for the enzyme activity against Spermidine/spermine N1-acetyl transferase (SSAT) in L1210 cells and expressed as percent compound found in untreated controls.; assay type: cell-based
Diamine acetyltransferase 1 (Mus musculus), sequence (P48026 whole entry): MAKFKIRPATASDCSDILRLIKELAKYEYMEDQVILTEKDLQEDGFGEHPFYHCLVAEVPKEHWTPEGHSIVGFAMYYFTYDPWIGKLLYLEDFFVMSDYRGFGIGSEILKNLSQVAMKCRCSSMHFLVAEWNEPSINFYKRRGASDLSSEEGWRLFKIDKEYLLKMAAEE
Procedure, shortened: (§2)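 L1210 cells were treated for 48 h at 10 µM, or at 0.2 µM for the conjugate. SSAT activity was measured as [14C]N1-acetylspermidine formed from spermidine and [14C]acetyl-CoA, expressed as percent of untreated control. The positive control was 2 µM DENSPM. Results are the mean of at least three experiments.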

[7] = biological target: T1, Ornithine decarboxylase (Mus musculus) (UniProt P00860); test: Compound was tested for the enzyme activity against ornithine decarboxylase (ODC) in L1210 cells and expressed as percent compound found in untreated controls.; assay type: cell-based
T1 sequence (whole entry): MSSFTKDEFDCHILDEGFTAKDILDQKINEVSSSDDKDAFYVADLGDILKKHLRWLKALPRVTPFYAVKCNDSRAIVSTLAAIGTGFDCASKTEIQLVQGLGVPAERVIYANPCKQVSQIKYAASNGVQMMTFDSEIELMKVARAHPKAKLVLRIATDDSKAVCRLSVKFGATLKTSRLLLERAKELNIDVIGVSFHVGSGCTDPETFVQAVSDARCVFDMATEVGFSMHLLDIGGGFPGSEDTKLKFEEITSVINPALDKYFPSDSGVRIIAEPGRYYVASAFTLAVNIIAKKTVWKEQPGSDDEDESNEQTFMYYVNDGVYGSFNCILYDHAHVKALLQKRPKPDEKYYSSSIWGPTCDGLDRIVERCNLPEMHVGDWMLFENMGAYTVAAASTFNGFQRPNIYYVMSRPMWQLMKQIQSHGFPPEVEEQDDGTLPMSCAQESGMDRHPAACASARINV
Procedure, shortened: (§3)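 L1210 cells were treated at 1 µM for 4 h. ODC activity was measured as 14CO2 released from [14C]carboxyl-labeled L-ornithine and expressed as percent of untreated control. Controls were untreated cells and 1 µM DEHSPM-treated cells. Results are the mean of at least three experiments.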

[8] = biological target: T2, S-adenosylmethionine decarboxylase proenzyme 1 (Mus musculus) (UniProt P0DMN7); test: Compound was tested for the enzyme activity against S-Adenosyl-methionine decarboxylase in L1210 cells and expressed as percent compound found in untreated controls.; assay type: cell-based
T2 sequence (whole entry): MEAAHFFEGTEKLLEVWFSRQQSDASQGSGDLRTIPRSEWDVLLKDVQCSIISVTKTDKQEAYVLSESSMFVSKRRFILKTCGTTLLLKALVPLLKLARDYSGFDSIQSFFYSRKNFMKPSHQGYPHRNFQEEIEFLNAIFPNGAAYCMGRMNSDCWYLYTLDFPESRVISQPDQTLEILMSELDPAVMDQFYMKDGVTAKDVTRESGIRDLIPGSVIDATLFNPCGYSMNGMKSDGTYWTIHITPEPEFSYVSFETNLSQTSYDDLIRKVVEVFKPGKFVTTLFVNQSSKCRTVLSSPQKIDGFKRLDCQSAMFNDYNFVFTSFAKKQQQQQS
Procedure, shortened: as §3, with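 “for 6” for “for 4”, “h. AdoMetDC” for “h. ODC”, “[14C]carboxyl-labeled S-adenosyl-L-methionine” for “[14C]carboxyl-labeled L-ornithine”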

[9] = Compound was tested for the inhibition of spermidine transporter by using [3H]SPD transport in murine L1210 cell; assay type: functional, cell-based, Mus musculus; procedure, shortened: as §1
L1210 [10] = test: Compound was determined for putrescine (PUT) level in murine L1210 cells after treatment at a concentration of 100 uM and expressed as percent compound found in untreated controls.; assay type: functional, Mus musculus
[11] = biological target: T1, Ornithine decarboxylase (Mus musculus); test: Compound was tested for the enzyme activity against ornithine decarboxylase (ODC) in murine L1210 cells and expressed as percent compound found in untreated controls.; assay type: cell-based; procedure, shortened: as §3
[12] = biological target: T2, S-adenosylmethionine decarboxylase proenzyme 1 (Mus musculus); test: Compound was tested for the enzyme activity against S-Adenosyl-methionine decarboxylase in murine L1210 cells and expressed as percent compound found in untreated controls.; assay type: cell-based
Procedure, shortened: as §3, with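 “for 6” for “for 4”, “h. AdoMetDC” for “h. ODC”, “[14C]carboxyl-labeled S-adenosyl-L-methionine” for “[14C]carboxyl-labeled L-ornithine”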

[13] = biological target: Diamine acetyltransferase 1 (Mus musculus) (UniProt P48026); test: Compound was tested for the enzyme activity against Spermidine/spermine N1-acetyl transferase (SSAT) in murine L1210 cells and expressed as percent compound found in untreated controls.; assay type: cell-based; procedure, shortened: as §2
L1210 [14] = test: Compound was tested for the growth inhibition of murine L1210 cell at a duration of 96 h; assay type: functional, cell-based; conditions: Mus musculus, L1210, 96 h
Procedure, shortened: (§4)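 Log-phase suspension cultures of murine L1210 cells (0.5–1.0 × 10^5 cells/mL) were grown in RPMI-1640 with 10% FBS and 1 mM aminoguanidine at 37 °C and 5% CO2. Cells were treated, reseeded and counted to give percent of control growth. IC50 is the concentration reducing growth to 50% of control after 48 or 96 h, as the mean of at least two experiments.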

L1210 [15] = test: Compound was determined for spermine (SPM) level in murine L1210 cells after treatment at a concentration of 100 uM and expressed as percent compound found in untreated controls.; assay type: functional, Mus musculus
L1210 [16] = test: Compound was tested for the growth inhibition of murine L1210 cell at a duration of 48 h; assay type: functional, cell-based; conditions: Mus musculus, L1210, 48 h; procedure, shortened: as §4
L1210 [17] = test: Compound was determined for spermidine (SPD) level in L1210 cells after treatment at a concentration of 0.2 uM and expressed as percent compound found in untreated controls.; assay type: functional, Mus musculus
Procedure, shortened: (§5)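 L1210 cells in RPMI-1640 with 10% FBS, HEPES-MOPS, 1 mM glutamine and 1 mM aminoguanidine were exposed to 0.2 µM during log growth for 48 h. Cells were washed three times in ice-cold incomplete medium, extracted with 0.6 N perchloric acid and freeze-fractured three times. Putrescine, spermidine and spermine were measured by HPLC and expressed as percent of untreated control.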

L1210 [18] = test: Compound was determined for spermine (SPM) level in L1210 cells after treatment at a concentration of 0.2 uM and expressed as percent compound found in untreated controls.; assay type: functional, Mus musculus; procedure, shortened: as §5
L1210 [19] = test: Compound was tested for the growth inhibition of L1210 cell at a duration of 96 h; assay type: functional, cell-based; conditions: Mus musculus, L1210, 96 h
L1210 [20] = test: Compound was determined for putrescine (PUT) level in L1210 cells after treatment at a concentration of 0.2 uM and expressed as percent compound found in untreated controls.; assay type: functional, Mus musculus; procedure, shortened: as §5
L1210 [21] = test: Compound was determined for putrescine (PUT) level in L1210 cells after treatment at a concentration of 50 uM and expressed as percent compound found in untreated controls.; assay type: functional, Mus musculus
Procedure, shortened: (§6)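 Murine L1210 leukaemia cells, kept in log-phase suspension in RPMI-1640 with 10% FBS, 1 mM glutamine and 1 mM aminoguanidine at 37 °C, 5% CO2, were treated at 50 μM for 48 h. Cells were washed three times in ice-cold incomplete medium, extracted with 0.6 N perchloric acid and freeze-fractured. Putrescine, spermidine and spermine were then measured by HPLC and expressed as percent of untreated control.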

L1210 [22] = test: Compound was determined for spermine (SPM) level in L1210 cells after treatment at a concentration of 50 uM and expressed as percent compound found in untreated controls.; assay type: functional, Mus musculus; procedure, shortened: as §6
L1210 [23] = test: Compound was determined for spermidine (SPD) level in L1210 cells after treatment at a concentration of 50 uM and expressed as percent compound found in untreated controls.; assay type: functional, Mus musculus; procedure, shortened: as §6

In the case of `CCCNCCCCNCCCN`, the Ki [1] is reported as 8.5 µM, the Activity (L1210 [2]) is reported as 0% and the IC50 (L1210 [3]) is reported as > 100 µM. For the same molecule, the Activity (L1210 [4]) was 33%, the Activity (L1210 [5]) was 103% and the Activity [6] was 500%. It also gave an Activity [7] of 14% and an Activity [8] of 64%.

In the case of `CC(=O)NCCCNCCCCNCCCN`, the Ki [9] is reported as 10 µM, the Activity (L1210 [10]) is reported as 24% and the Activity [11] is reported as 25%. For the same molecule, the Activity [12] was 86%, the Activity [13] was 180% and the IC50 (L1210 [14]) was > 100 µM. The Activity (L1210 [4]) was 71%, the Activity (L1210 [15]) was 111% and the IC50 (L1210 [16]) was > 100 µM.

For `Cc1c(O)c(=O)ccn1CCCNCCCCNCCCN`, the Activity (L1210 [17]) was 64%, the Ki [1] was 3.7 µM and the Activity (L1210 [18]) was 139%. The IC50 (L1210 [19]) was 0.2 µM, the Activity [6] was 275% and the Activity [7] was 20%. The Activity [8] was 77% and the Activity (L1210 [20]) was 33%.

In the case of `Cc1c(O)c(=O)ccn1C` [DEFERIPRONE], the Ki [1] is reported as > 500 µM, the Activity (L1210 [21]) is reported as 104% and the Activity (L1210 [22]) is reported as 127%. For the same molecule, the Activity [6] was 108%, the Activity [7] was 114% and the Activity [8] was 120%. For the same molecule, the Activity (L1210 [23]) was 117%.

Work on `CCNCCCNCCCCNCCCN` yielded an Activity [6] of 150%.
